Assay results pooled from the literature.
Each line is one published result; the experiments were not run side by side.
Cell line: MDA-MB-231
Effect on: cell growth or viability

`COc1ccc(CNC[C@@](C)(O)[C@@H]2CC[C@@H](C)C[C@H]2OCc2ccccc2)cc1` gave an inhibition of 45.7% (MTT; 10 µM, 72 h).
With `O=C(C=Cc1ccccc1)Nc1cc(-c2ccnc(N3CCOCC3)c2)ccn1` the IC50 was 0.0729 µM (MTT; 72 h).
`CCc1c(C)c2ccc(OCC=Cc3ccccc3)c(C)c2oc1=O` has a viability of 87.1% (MTT; 125 µg/mL).
`COc1cc2c3c(n(CCCn4ccnc4)c(=O)c2cc1OC)-c1nc2c(cc1C3=O)OCO2` gave an IC50 of 1.51 µM (MTS; 72 h).
For `Cc1cccc(/C=C/C(=O)Nc2cc(-c3ccnc(N4CCOCC4)c3)ccn2)c1`, the inhibition was 79.3% (MTT; 5 µM).
The viability of `CCc1c(C)c2ccc(OCC(=O)NN=Cc3ccc([N+](=O)[O-])cc3)cc2oc1=O` is reported as 36.3% (MTT; 31.25 µg/mL).
With `O=C(C=Cc1ccc(F)cc1)Nc1cc(-c2ccnc(N3CCC(O)CC3)c2)ccn1` the inhibition was 72.3% (MTT; 5 µM).
For `CC(C)CS(=O)(=O)NCc1cccc(-c2ccc3c(NC(=O)CC4CC4)n[nH]c3c2)c1`, the IC50 was 60 µM (ATP luminescence; 48 h).
`C[C@@H]1CC[C@@H]([C@](C)(O)Cn2cnc3ccccc32)[C@H](OCc2ccccc2)C1` gave an inhibition of 83.2% (MTT; 30 µM, 72 h).
`C=CC(=O)c1cccnc1Nc1cccc(C(F)(F)F)c1` gave a GI50 of 14.6 µM (SRB; 48 h).
The IC50 of `Nc1ccccc1NC(=O)c1ccc(CNC(=O)OCc2cccnc2)cc1` is reported as 2.93 µM (MTT; 48 h).
`C[C@@H]1CC[C@@H]([C@](C)(O)CNCc2cccc(F)c2)[C@H](OCc2ccccc2)C1` has an inhibition of 41.5% (MTT; 10 µM, 72 h).
For `Cc1cc(NC(=O)C=Cc2ccccc2)cc(-c2ccnc(N3CCOCC3)c2)c1`, the inhibition was 17.7% (MTT; 5 µM).
With `C=CCNC(=S)NNC(=O)COc1ccc2c(C)c(CC)c(=O)oc2c1C` the viability was 3% (MTT; 500 µg/mL).
The inhibition of `COc1ccccc1CNC[C@@](C)(O)[C@@H]1CC[C@@H](C)C[C@H]1OCc1ccccc1` is reported as 87.6% (MTT; 30 µM, 72 h).
For `Cc1c(Cc2ccccc2)c(=O)oc2c(C)c(OCC(=O)NN=Cc3ccc(Cl)cc3)ccc12`, the viability was 47.1% (MTT; 62.5 µg/mL).
`C[C@@H]1CC[C@@H]([C@@](O)(CNCc2cccc3ccccc23)COCc2ccccc2)[C@H](OCc2ccccc2)C1` gave an inhibition of 91.2% (MTT; 30 µM, 72 h).
`O=C(O)c1cccnc1Nc1cccc(C(F)(F)F)c1` has a GI50 of > 30 µM (SRB; 48 h).
For `CCNC(=S)NNC(=O)COc1ccc2c(C)c(CC)c(=O)oc2c1C`, the viability was 4.73% (MTT; 1000 µg/mL).
With `C=C(COCc1ccccc1)[C@@H]1CC[C@@H](C)C[C@H]1OCc1ccccc1` the inhibition was 28.1% (MTT; 30 µM, 72 h).
For `C=CC(=O)c1cccnc1Nc1cc(C(F)(F)F)ccc1OCc1ccccc1`, the GI50 was 18.3 µM (SRB; 48 h).
For `Nc1ccccc1NC(=O)c1ccc(CNc2ccc(NC3=C(Cl)C(=O)c4ncccc4C3=O)cc2)cc1`, the IC50 was 2.44 µM (MTT; 48 h).
With `COc1ccc(CNC[C@](O)(COCc2ccc(F)cc2)[C@@H]2CC[C@@H](C)C[C@H]2OCc2ccc(F)cc2)cc1` the inhibition was 99.6% (MTT; 10 µM, 72 h).
`CC(=NNC(=O)COc1ccc2c(C)c(Cc3ccccc3)c(=O)oc2c1C)c1ccc(Br)cc1` gave a viability of 48.2% (MTT; 31.25 µg/mL).
`O=C(/C=C/c1cccc(F)c1)Nc1cc(-c2ccnc(N3CCC(O)CC3)c2)ccn1` has an inhibition of 75.8% (MTT; 5 µM).
For `COc1ccc(CNC[C@](O)(COCc2ccc(OC)cc2)[C@@H]2CC[C@@H](C)C[C@H]2OCc2ccc(OC)cc2)cc1`, the inhibition was 98.8% (MTT; 30 µM, 72 h).
The IC50 of `COc1cc2c3c(n(CCCN4CCOCC4)c(=O)c2cc1OC)-c1nc2c(cc1C3=O)OCO2` is reported as > 2 µM (MTS; 72 h).
For `Cc1cccc(/C=C/C(=O)Nc2cccc(-c3ccnc(N4CCC(CO)CC4)c3)c2)c1`, the inhibition was 76.4% (MTT; 5 µM).
The IC50 of `CCNCCCn1c2c(c3cc(OC)c(OC)cc3c1=O)C(=O)c1cc3c(nc1-2)OCO3` is reported as 0.476 µM (MTS; 72 h).
With `O=C(C=Cc1ccccc1)Nc1cc(-c2ccnc(N3CCC(O)CC3)c2)ccn1` the inhibition was 80.3% (MTT; 5 µM).
With `COc1cc([C@@H]2c3cc4c(cc3[C@@H](O[C@@H]3O[C@@H]5CO[C@@H](C)O[C@H]5[C@H](O)[C@H]3O)[C@H]3COC(=O)[C@H]23)OCO4)cc(OC)c1O` the IC50 was 43.2 µM (MTT; 48 h).
The inhibition of `Cc1cc(NC(=O)C=Cc2ccccc2)cc(-c2ccnc(N3CCC(CO)CC3)c2)c1` is reported as 59.8% (MTT; 5 µM).
The viability of `C=CCOc1ccc2c(C)c(CC)c(=O)oc2c1C` is reported as 99.7% (MTT; 31.25 µg/mL).
